# Screening data from PubChem BioAssay.
# Most compounds without a hit are left out; they make up all but 2.8% or so of the library.
# SIRT5 block: sirtuin-5 (human) deacylase inhibition. Q9NXA8. Purified SirT5, succinyl-peptide AMC, trypsin-coupled fluorescence. inhibition, % at 15 µM. 330,000 compounds, 1.1% hits; in the data active = inhibition above about 15%; inconclusive = no clear call, values can overlap the other calls
# Target sequence (Q9NXA8 whole entry, looked up): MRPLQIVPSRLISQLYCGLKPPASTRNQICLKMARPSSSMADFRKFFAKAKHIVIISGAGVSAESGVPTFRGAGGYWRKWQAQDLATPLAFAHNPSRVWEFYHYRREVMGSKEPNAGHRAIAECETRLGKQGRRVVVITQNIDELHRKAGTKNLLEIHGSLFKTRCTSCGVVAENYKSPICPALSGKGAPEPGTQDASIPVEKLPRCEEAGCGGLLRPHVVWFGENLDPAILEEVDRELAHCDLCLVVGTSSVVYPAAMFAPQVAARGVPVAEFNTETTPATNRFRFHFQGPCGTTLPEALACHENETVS
# DENV2 CPE rescue: protects cells from dengue virus 2 cytopathic effect | CPE inhibition, % at 9.99 µM | DENV2-infected cells, cytopathic effect rescue, plate reader | 350,000 compounds, 1.7% hits | AID 651640; in the data active = CPE inhibition above about 20%, passing the limit was not always enough; inconclusive = no clear call, values can overlap the other calls; tested in BHK-21 cells;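 also: 0% = median of neutral control wells and 100% = median of positive control wells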
# E-selectin induc: E-selectin induction on HUVECs; P16581; HUVEC E-selectin immunofluorescence imaging; normalized: neutral wells 0, TNF-alpha wells 100; activation, % at 7.58 µM; 260,000 compounds, 0.37% hits; AID 686992;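 active = mean E-selectin-positive cell signal at least 10% of the positive control, reached in at least 60% of replicates, without over 20% cell loss; inconclusive = no rule given, readout overlaps actives, possibly toxicity-flagged; inactive = the rest, including those meeting only one limit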
#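 assay system = HUVEC, human umbilical vein endothelial cells | input = 3,000 HUVEC seeded per well | medium = EGM-2 growth medium on 0.1% gelatin-coated wells | dosing = one compound dose added by pin transfer | signal = immunofluorescence imaging | read-out basis = % PE-positive cells | control set = TNF-alpha, DMSO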
# * = called active by the depositor; u = inconclusive; x = no result shown; ! = not active in a repeat.
SMILES,SIRT5 block,DENV2 CPE rescue,E-selectin induc
Cc1ccc(-c2nn(-c3ccccc3)cc2C=C2SC(=S)N(CCS(=O)(=O)O)C2=O)cc1,55.0*,-5.4,0.0
CCCN1CCC2(CC1)CN(Cc1ccccc1OC)[C@H](CO)c1c2c2ccc(OC)cc2n1C,x,-6.5,0.1
C[C@H](CO)N1C[C@H](C)[C@H](CN(C)CC2CCCCC2)Oc2ccc(NC(=O)Nc3ccc4c(c3)OCO4)cc2C1=O,7.9,-15.1,348.8*
COc1ccccc1C(=O)N/C(=C/c1ccccc1)C(=O)NC(CCSC)C(=O)O (centres undefined),-2.0,x,x
Cc1cccc(C)c1NC(=O)CNCC(=O)Nc1c(C)cccc1C,-3.7,1.2,0.0
CO[C@H]1CN(C)C(=O)c2cc(NC(=O)CC(F)(F)F)ccc2OC[C@H](C)N(C(=O)C2CC2)C[C@@H]1C,-1.9,-3.2,1.2
O=C(NC1CCCCC1)C1CCC(=O)N(C2CC2)C1 (centres undefined),7.6,-8.7,x
CCOC(=O)CSc1nc(=O)n2ccc(C)cc2n1,31.2*,-1.5,1.0
CCCN1C[C@H](C)[C@@H](OC)CN(C)C(=O)c2cc(NC(=O)Nc3cccc(OC)c3)ccc2OC[C@H]1C,x,x,-0.1
Cc1ccc(S(=O)(=O)N[C@@H]2CC[C@@H](CC(=O)NC3CCCCC3)O[C@H]2CO)cc1,-1.0,-2.5,0.6
CO[C@H]1CN(C)C(=O)c2ccc(NC(=O)Nc3ccccc3F)cc2OC[C@H](C)N(C(C)=O)C[C@@H]1C,-1.1,0.2,0.0
O=C(C[C@@H]1C[C@H]2c3cc(NC(=O)CC4CC4)ccc3O[C@H]2[C@H](CO)O1)NCc1ccc2c(c1)OCO2,0.5,0.1,-0.4
CN(C)C(=O)CCc1ccc2c3c([nH]c2c1)[C@]1(CCc2ccccc2)[C@@H](C(=O)N2CCCCC2)C[C@H](CC(=O)NCc2ccco2)C(=O)N1CC3,1.0,-9.6,-0.1
CCC(=O)N1[C@@H](CO)[C@@H](c2ccccc2)C12CN(C(=O)CN1CCOCC1)C2,x,-3.5,0.4
c1ccc(C[C@H]2CNCCN2CCCCC2CCCCC2)cc1,x,-15.5,-0.2
C[C@@H]1CN([C@@H](C)CO)C(=O)c2cc(-c3ccncc3)cnc2O[C@H]1CN(C)C(=O)Nc1ccc2c(c1)OCO2,-0.1,-11.9,0.1
COC(=O)[C@@]12CCCN1[C@H](c1ccc(-c3ccc(F)cc3)cc1)[C@H]1C(=O)N(C)C(=O)[C@H]12,-2.8,11.6,0.1
COc1ccc(NC(=O)Nc2cccc3c2O[C@@H](CN(C)C(=O)Nc2ccccc2)[C@H](C)CN([C@H](C)CO)C3=O)cc1,-6.5,36.5*,0.8
CC(=O)NC[C@H]1[C@@H](c2ccc(-c3cccnc3)cc2)[C@H](CO)N1C(=O)C1CC1,4.3,28.2*,-0.1
CC(=O)N1[C@H](CO)[C@H](c2ccc(-c3ccccc3F)cc2)[C@@H]1CNC(C)C,-0.9,1.3,-0.2
COc1ccc(S(=O)(=O)N(C)C[C@H]2Oc3ccc(NC(=O)c4ccncc4)cc3C(=O)N([C@H](C)CO)C[C@H]2C)cc1,-1.5,-0.7,27.7*
COc1ccc(NC(=O)N2CC[C@@H]3[C@H]2c2cc(-c4cccc(F)c4)ccc2N(C)[C@H]3CO)cc1,x,x,0.2
C[C@@H]1CN([C@H](C)CO)S(=O)(=O)c2ccc(/C=C/c3ccccc3)cc2O[C@H]1CN(C)C(=O)Nc1cc(F)ccc1F,23.3*,18.6,0.2
COc1ccc2c3c([nH]c2c1)[C@H](CO)N(Cc1ccc(F)cc1)CC31CN(Cc2ccccn2)C1,3.5,-4.4,0.2
CN(C)S(=O)(=O)N1CCC(Oc2ccc(C(=O)N3CCCCCCC3)cc2)CC1,-0.5,45.5*,-1.1
SMILES,SIRT5 block,DENV2 CPE rescue,E-selectin induc
O=C(Nc1cc(F)ccc1F)N[C@@H]1CC[C@H](CCn2cc(C3CCCCC3)nn2)O[C@@H]1CO,2.5,1.8,-0.3
CN(C)CC(=O)N[C@@H]1CC[C@@H](CCn2cc(C3CC3)nn2)O[C@@H]1CO,-2.4,9.4,0.0
Cc1ccsc1C(=O)OCC(=O)NC1CCS(=O)(=O)C1 (centres undefined),-4.3,2.4,3.3
O=C(CC1CC1)Nc1ccc2c(c1)[C@@H]1C[C@H](CC(=O)N3CCOCC3)O[C@@H](CO)[C@@H]1O2,x,-5.4,-0.2
CC(=O)NC(Cc1ccccc1)C(=O)O (centres undefined),2.1,56.3*,x
COc1ccc(NC(=O)c2cc(S(=O)(=O)N3CCCCC3)c[nH]2)cc1,x,3.6,111.1*
COc1ccccc1S(=O)(=O)N[C@H]1CC[C@@H](CC(=O)N2CCN(C)CC2)O[C@H]1CO,0.4,-2.7,0.7
CC(C)C[C@@H](CN=[N+]=[N-])N1CCN(C)CCC1=O,-2.1,-13.2,0.0
CC(C)CC#Cc1ccc2c(c1)O[C@H](CN(C)S(=O)(=O)c1cccc(F)c1)[C@@H](C)CN([C@H](C)CO)S2(=O)=O,15.7*,-5.4,-0.2
C/C=C/c1ccc([C@H]2[C@@H](CO)N(C(C)=O)C23CN(C(=O)NC2CCCCC2)C3)cc1,1.4,7.1,0.0
C[C@@H]1CN([C@@H](C)CO)S(=O)(=O)c2ccc(/C=C/c3ccccc3)cc2O[C@@H]1CN(C)C(=O)Nc1ccc(F)cc1,16.6*,5.0,-0.1
C[C@@H]1CN([C@@H](C)CO)C(=O)c2cccc(NC(=O)Nc3ccc(F)cc3)c2O[C@@H]1CN(C)Cc1ccc(Oc2ccccc2)cc1,0.2,55.4*!,-0.2
COc1ccc2c3c(n(C)c2c1)[C@@H](CO)N(C(=O)NC(C)C)CC31CN(Cc2nccs2)C1,1.0,9.1,-0.4
C[C@H](CO)N1C[C@H](C)[C@H](CN(C)C(=O)NC2CCCCC2)Oc2ccc(NC(=O)Nc3ccccc3)cc2C1=O,21.7*,2.4,-0.6
C[C@@H]1CCCCO[C@H](CN(C)C(=O)c2ccccc2)[C@@H](C)CN([C@H](C)CO)C(=O)c2cc(NC(=O)CCCN(C)C)ccc2O1,-3.9,5.4,0.0
COCCCNC(=O)C[C@H]1C[C@H](C(=O)N(C(C)C)C(C)C)[C@@]2(C)c3[nH]c4cc(CCC(=O)N(C)C)ccc4c3CCN2C1=O,-4.0,36.8*,x
Cc1ccc(S(=O)(=O)Nc2ccc3c(c2)CC(=O)N([C@@H](C)CO)C[C@@H](C)[C@@H](CN(C)Cc2ccc(Oc4ccccc4)cc2)O3)cc1,18.1*,9.5,-0.5
CC(C)CCC(C(=O)NC(C)c1ccccc1)C(=O)NC(C)c1ccccc1 (centres undefined),0.2,1.3,1.1
COc1cccc(S(=O)(=O)N(C)C[C@H]2Oc3cc(C4=CCCC4)ccc3S(=O)(=O)N([C@@H](C)CO)C[C@@H]2C)c1,21.2*,19.3,0.4
CCCSc1ccc([C@@H]2[C@H]3C(=O)N(CC)C(=O)[C@H]3[C@]3(C(=O)OC)CCCN23)cc1,36.2*,x,-0.4
CC(C)NC(=O)Nc1ccc2c(c1)CC(=O)N([C@H](C)CO)C[C@H](C)[C@@H](CN(C)Cc1ccccc1)O2,-3.2,-5.8,0.0
C[C@@H]1CN([C@@H](C)CO)C(=O)c2cccc(NC(=O)Nc3ccc4c(c3)OCO4)c2O[C@H]1CN(C)S(=O)(=O)c1ccc(F)cc1,-6.5,-5.9,55.4*
COCCNC(=O)[C@@H]1[C@@H](CO)[C@@H]2Cn3c(ccc(-c4ccccc4OC)c3=O)[C@@H]2N1C(=O)C1CCC1,-15.0,-1.3,-0.1
CN1CCS/C1=C/C=C1/SC(=S)N(Cc2ccccc2)C1=O,-0.8,1.3,x
CCC(=O)N1[C@@H](CO)[C@@H](c2ccccc2)C12CN(C(=O)Nc1cccc(OC)c1)C2,6.0,-9.5,-0.5
COc1ccc(NC(=O)N(C)C[C@H]2Oc3ccc(NC(=O)CCCCCC(=O)Nc4ccccc4N)cc3C(=O)N([C@@H](C)CO)C[C@@H]2C)cc1,-3.4,5.3,x
